Source: PubChem BioAssay (several laboratories)
The list is not random: actives were taken first. Their share in the collection is about 2.2%.
697 NFkB inh: inhibitors of the PMA/ionomycin-induced NF-kB reporter in 697 B cells; 697 B-cell NF-kB luciferase reporter, 16 h; inhibition, % at 4 µM; 330,000 compounds, 0.33% hits; AID 435022; in the data active means inhibition above about 35%
FGF22 binding: shifts melting point of recombinant human FGF22; recombinant FGF22 thermal shift, SYPRO orange fluorescence; percent of sucrose octasulfate shift, DMSO zero; activity (Tm shift, normalised), % at 9.99 µM; 340,000 compounds, 1.5% hits; AID 651658;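 active means mean Tm shift, scaled 0 neutral to 100 positive control, at about 1.3% or above, every replicate too, limit read from the data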
Target sequence (Q9HCT0 whole entry, looked up): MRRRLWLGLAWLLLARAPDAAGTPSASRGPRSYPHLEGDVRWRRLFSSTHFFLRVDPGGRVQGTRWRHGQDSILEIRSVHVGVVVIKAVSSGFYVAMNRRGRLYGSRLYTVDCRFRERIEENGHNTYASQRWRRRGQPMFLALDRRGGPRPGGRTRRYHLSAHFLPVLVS
miR122 inh: blocks miR-122 activity in Huh7 sensor cells; 340,000 compounds, 0.3% hits; AID 602342; Huh7 miR-122 Renilla luciferase sensor, 48 h; neutral wells = 0, positive control = 100; activation (reporter increase), % at 12.5 µM;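 active means mean replicate activation score at least 90 and every replicate individually at or above 90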;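 further: higher luciferase means less miR-122 activity so hits act as miR-122 inhibitors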
NR2E3 ag-1: agonists of human nuclear receptor NR2E3; Q9Y5X4; GST-NR2E3/biotin-RetCOR TR-FRET, 1536-well; inhibition of corepressor binding, % at 4.78 µM; 320,000 compounds, 0.12% hits; AID 2300;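 active means percent inhibition above the cutoff of mean plus 3 SD of all tested compounds, set per screening campaign, cut at about 20% in these data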;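 further: 0% = DMSO wells and 100% = biotin wells as full block of FRET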
Target sequence (Q9Y5X4 whole entry, looked up): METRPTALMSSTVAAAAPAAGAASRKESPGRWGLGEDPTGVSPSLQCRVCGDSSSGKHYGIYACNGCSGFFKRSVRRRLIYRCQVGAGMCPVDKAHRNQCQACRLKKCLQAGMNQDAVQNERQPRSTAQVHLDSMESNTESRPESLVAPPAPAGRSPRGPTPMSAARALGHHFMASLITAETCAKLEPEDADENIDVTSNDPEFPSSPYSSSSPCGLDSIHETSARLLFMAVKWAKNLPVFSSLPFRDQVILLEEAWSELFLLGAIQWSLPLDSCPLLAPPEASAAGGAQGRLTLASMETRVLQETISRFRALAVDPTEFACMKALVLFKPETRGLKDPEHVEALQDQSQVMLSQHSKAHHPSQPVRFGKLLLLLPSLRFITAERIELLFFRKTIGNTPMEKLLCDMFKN
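System: GST-tagged NR2E3 plus biotinylated RetCOR corepressor; Buffer or medium: pH 7.5 Tris-based buffer; Probe or stimulus: RetCOR corepressor, biotinylated, 7 nM; Doses: compound at 4.8 µM, single dose; Schedule: 5 h incubation at 4 °C; Technique: time-resolved FRET; Evaluation: percent inhibition of TR-FRET ratio; Replication: one well per compound, singlicate testing.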
Jurkat NFkB inh: lowers PMA/ionomycin-induced NF-kB signal in Jurkat cells. PMA/ionomycin-induced NF-kB luciferase reporter, luminescence. inhibition, % at 4 µM. 330,000 compounds, 0.53% hits. AID 435003; in the data active means inhibition above about 50%
NR2E3 ag-2: agonists of human NR2E3 nuclear receptor. CHO-S Gal4-NCOR/VP16-NR2E3 two-hybrid, luciferase. inhibition of corepressor binding, % at 3.98 µM. 360,000 compounds, 0.35% hits. Q9Y5X4;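 active means inhibition above the mean of all tested compounds plus 3 SD, cut at about 70% in these data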;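 further: 0% = DMSO with NR2E3 transfected cells and 100% = cells lacking NR2E3 construct; higher means lower luciferase signal from less NR2E3 corepressor binding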
Jurkat NFkB conf: lowers PMA/ionomycin-induced NF-kB signal in Jurkat cells; shares compounds with Jurkat NFkB inh; Jurkat NF-kB luciferase, 16 h; inhibition, % at 4 µM; 2,700 compounds, 27% hits; AID 435020;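 active means inhibition reaching about 45% at 4 µM in either replicate, limit read from the data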;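 further: plate controls were PMA/ionomycin stimulated DMSO wells for no effect and unstimulated DMSO wells for full effect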
697 NFkB conf: lowers PMA/ionomycin-induced NF-kB signal in 697 B cells | shares compounds with 697 NFkB inh | 697 B-cell NF-kB luciferase, 16 h | inhibition, % at 4 µM | 2,000 compounds, 35% hits; in the data active means inhibition mostly above about 28%, no sharp cut-off; inactive means mostly below about 22%
* marks the source's active call; other numbers are inactive results; i = inactive; . = not tested or not shown; [ ] = dose if it differs, or a comment.

SMILES	697 NFkB inh	FGF22 binding	miR122 inh	NR2E3 ag-1	Jurkat NFkB inh	NR2E3 ag-2	Jurkat NFkB conf	697 NFkB conf
O=C(Nc1ccc2sccc2c1)c1ccc(Cl)s1	-323.2	-0.1	14.0	-0.9	-223.8	-168.5	-143.7	-306.2
COC(=O)CSc1nc2cc3c(cc2cc1C#N)OCO3	-183.1	.	-5.2	-2.3	-201.8	-101.8	-101.6	.
C#CC(=O)N(c1ccc(OC)cc1OC)C(C(=O)NC1CCCC1)c1cccs1 (stereo not given)	97.3*	0.1	-31.5	0.7	90.0*	-4.0	66.6*	103.6*
C(=C\c1nnc(-c2cccs2)o1)/c1ccccc1	-260.4	0.2	-1.9	-1.1	-128.5	-120.0	.	-198.8
O=C(CCN1C(=O)c2ccccc2C1=O)Nc1ccc(-c2nc3ccccc3s2)cc1	-294.4	0.5	-0.5	7.9	-165.5	-69.3	-94.7	-126.2
COc1cc2nc(NC(=O)c3ccccc3)sc(=O)c2cc1OC	42.6*	0.1	-9.2	.	82.2*	7.9	89.4*	54.2*
CC(C)Nc1ncnc2c1cnn2-c1ccc(Cl)cc1	-422.1	0.0	-4.4	6.1	-202.3	-57.0	-184.2	-446.1
COc1ccc(C(=O)NC(=O)NC2(C(Cl)(Cl)Cl)OCCO2)cc1	-273.7	0.0	.	-2.5	-276.6	-150.1	-154.7	-316.0
CC(=O)c1ccc(NC(=O)NC2CCCCCCC2)cc1	-158.9	0.0	-7.0	.	-150.1	-94.3	-71.3	.
O=C(/C=C/c1ccccc1)Nc1cccc(C(=O)O)c1	81.6*	0.3	.	0.2	81.6*	-166.7	76.4*	78.8*
O=C(Nc1cccn(Cc2c(Cl)cccc2Cl)c1=O)c1ccccc1Cl	-30.9	.	1.6	4.7	2.1	-1.9	.	.
C[C@H](CO)N1C[C@H](C)[C@H](CN(C)Cc2ccccc2)OCc2cn(nn2)CCCC1=O	.	.	4.7[16.7 µM]	.	.	.	.	.
COc1ccc(CNC(=O)C[C@@H]2C[C@@H]3c4cc(NS(=O)(=O)c5ccc(F)cc5)ccc4O[C@@H]3[C@H](CO)O2)cc1	.	-0.3	-2.7[16.7 µM]	.	.	.	.	.
C[C@H](CO)N1C[C@H](C)[C@H](CN(C)Cc2ccncc2)OCCCC[C@H](C)Oc2ccc(NS(=O)(=O)c3cn(C)cn3)cc2C1=O	.	0.2	5.1[16.7 µM]	.	.	.	.	.
CC(=O)/C(C#N)=C1\NC(=O)C(Cc2ccccc2)S1 (stereo not given)	i	.	1.8	0.4	-2.7	17.4	.	i
Cc1ccn2cc(-c3ccc(Br)cc3)nc2c1	-341.2	0.0	-1.7	-0.3	-148.7	-135.7	.	-417.1
Cc1cc(C(=O)Nc2nc3c(s2)CCCC3)cs1	0.3	.	7.6	3.9	-164.8	-147.6	-97.1	.
c1ccc2c(c1)oc1c(Nc3ccc(CN4CCOCC4)cc3)ncnc12	-141.3	.	-1.5	3.9	-155.3	-138.9	-117.4	.
CC1=C([N+](=O)[O-])C(c2cccc(Br)c2)C2=C(N1)c1ccccc1C2=O (stereo not given)	-13.6	.	-0.7	3.0	53.8*	43.7	19.6	.
O=C(Oc1ccc2ccccc2c1Cl)N1CCCCCC1	i	-0.1	.	5.2	-306.9	-111.1	-140.4	i
COc1ccc(N2C(=S)N(C(=O)c3ccccc3)C(=Nc3ccccc3)C2=Nc2ccccc2)cc1	-225.4	.	0.3	0.0	-176.1	-158.9	-63.0	.
C[C@@H]1CCCCO[C@@H](CN(C)C(=O)NC2CCCCC2)[C@@H](C)CN([C@@H](C)CO)C(=O)c2cc(N(C)C)ccc2O1	.	.	6.9[16.7 µM]	.	.	.	.	.
CC(/C=N/Nc1nc2ccccc2[nH]1)=C\c1ccccc1	-334.7	0.0	.	-1.8	-224.1	-189.8	-91.2	-190.6
Cc1cc(/C=N/NC(=O)c2cccs2)c(C)n1-c1ccccc1	i	.	-4.4	0.0	-196.3	-3.1	0.4	-38.3
COc1ccc(CCC(=O)Nc2cccc(S(=O)(=O)N3CCCCCC3)c2)cc1OC	-8.5	0.0	.	1.7	-3.9	-15.1	.	.
SMILES	697 NFkB inh	FGF22 binding	miR122 inh	NR2E3 ag-1	Jurkat NFkB inh	NR2E3 ag-2	Jurkat NFkB conf	697 NFkB conf
Cc1ccc2c(c1)Cc1nc3ccccc3nc1-2	-262.3	0.4	.	3.6	-188.5	-126.9	-81.4	-252.0
Cc1cc(C)c2c(N)c(C(=O)Nc3ccc(C)c(C)c3)sc2n1	-257.8	-0.2	-10.0	-0.6	-183.3	-154.1	-104.4	-197.7
O=C(Nc1nc2ccccc2[nH]1)c1ccccc1	-291.7	.	2.3	1.0	-163.1	-117.3	-60.9	-179.3
C#CC(=O)N(c1cc(OC)ccc1OC)C(C(=O)NC1CCCC1)c1cccs1 (stereo not given)	98.5*	.	-17.7	2.5	95.4*	11.9	85.0*	105.4*
Cc1cc(NCCCn2ccnc2)n2ncc(-c3ccc(Cl)cc3)c2n1	-167.8	.	-3.6	2.7	-215.1	-48.7	-101.4	.
O=C(/C=C/c1ccc2c(c1)OCO2)Nc1nc2ccccc2s1	-162.0	.	-3.1	-0.7	-167.6	-52.7	-65.2	.
Cc1cc(NNC(=O)Nc2cccc(Cl)c2)nc2c1c(C)nn2C	57.7*	.	.	0.9	53.4*	.	55.9*	56.2*
CCCNC(=O)[C@H]1[C@H](CO)[C@H]2Cn3c(ccc(-c4ccc(F)cc4)c3=O)[C@H]2N1CC	.	0.2	-3.2[16.7 µM]	.	.	.	.	.
O=C(NCCSc1ccccc1)c1ccc(Br)cc1	-169.6	-0.2	.	-0.7	-165.9	-146.1	-100.2	.
O=C(Nc1ccccc1)C(=O)Nc1ccc2c(c1)N(C(=O)C1CC1)CCC2	-151.2	-0.1	.	2.6	-163.0	-50.0	-71.2	.
CCCCNC(=O)C1(N2C(=O)c3ccccc3C2=O)CCCC1	.	42.7	-3.6	.	.	-1.0	.	.
CC[n+]1c(/C=C/N(C)c2ccccc2)n(-c2ccccc2)c2ccc(-c3nc4ccccc4s3)cc21	54.5*	.	.	-1.1	97.6*	91.0*	91.0*	83.0*
CCCN1C=CC(=C2C(=O)c3ccccc3C2=O)C=C1	43.5*	.	-6.2	1.8	69.4*	41.7	74.7*	20.5
Cc1cccc(-c2ccc([C@@H]3[C@H]4CN(S(=O)(=O)c5cccc(C)c5)CCCCN4[C@H]3CO)cc2)c1	.	0.2	3.9[16.7 µM]	.	.	.	.	.
C[C@@H]1CCCCO[C@H](CN(C)Cc2ccncc2)[C@H](C)CN([C@@H](C)CO)C(=O)c2cc(NC(=O)Nc3ccc4c(c3)OCO4)ccc2O1	.	0.4	9.4[16.7 µM]	.	.	.	.	.
NC1=NC[C@H](Cc2ccc(O)cc2)N1CCCCC1CCCCC1	40.6*	-0.4	.	6.0	79.0*	11.2	49.8*	40.4*
O=c1c2ccccc2oc2cc(C#Cc3ccccn3)ccc12	-253.8	-0.1	-6.9	-0.4	-182.0	-40.6	-85.7	-238.2
